High-throughput results from PubChem BioAssay.
The list is not random: actives were taken first. Their share in the collection is about 2.4%.
SR-BI DiI inh: inhibitors of SR-BI mediated HDL lipid uptake, primary screen, ldlA[mSR-BI] cells, fluorescence, single point; Scavenger receptor class B member 1 (Mus musculus), Q61009; ldlA[mSR-BI] CHO cells, DiI-HDL uptake fluorescence, 3 h; hit rate 0.96% among 320,000; AID 488896, 2010; inhibition, % at 12.5 µM;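 active = mean replicate inhibition of at least 70% and a set share of replicates each scoring 70 or more; inconclusive = meets just one of the two criteria; inactive = fails both criteria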;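 note: 0% = median of neutral control wells and 100% = median of positive control wells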
Target sequence (Q61009 whole entry, looked up): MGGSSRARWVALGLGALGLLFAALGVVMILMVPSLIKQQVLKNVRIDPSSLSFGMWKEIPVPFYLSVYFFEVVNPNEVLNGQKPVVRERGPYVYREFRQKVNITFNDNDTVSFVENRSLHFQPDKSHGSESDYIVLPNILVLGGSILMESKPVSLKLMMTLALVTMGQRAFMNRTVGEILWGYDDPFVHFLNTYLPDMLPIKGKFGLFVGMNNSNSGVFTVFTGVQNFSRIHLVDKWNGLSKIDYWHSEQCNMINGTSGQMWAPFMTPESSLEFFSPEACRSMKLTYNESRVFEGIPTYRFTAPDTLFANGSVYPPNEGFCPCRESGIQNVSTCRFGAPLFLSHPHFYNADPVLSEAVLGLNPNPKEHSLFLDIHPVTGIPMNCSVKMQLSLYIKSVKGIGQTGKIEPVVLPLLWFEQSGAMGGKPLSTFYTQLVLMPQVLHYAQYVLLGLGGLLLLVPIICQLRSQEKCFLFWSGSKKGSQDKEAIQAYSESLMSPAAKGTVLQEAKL
Insulin prom up: insulin promoter activators in MIN6 cells, imaging, high-content screening, mouse beta cells; MIN6 insulin promoter-GFP reporter; stronger effect = higher value; z-score at 5 µM; hit rate 0.3% among 190,000; AID 1625, 2009;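 active = z-score above 3 at 5 µM with at least 500 cells counted in the well; inconclusive = wells under 500 cells, flagged as cytotoxic or low count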
Calb FLC: C. albicans growth inhibition with fluconazole, primary screen, CaCi-2 strain, Alamar Blue fluorescence | hit rate 0.57% among 300,000 | C. albicans CaCi-2 + fluconazole, 48 h | AID 1979, 2009 | growth inhibition, % (concentration not given with the values);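 active = growth inhibition above about 58% in most replicates, limit read from the data, passing the limit was not always enough; inconclusive = exactly half the replicates above a set limit; inactive = most replicates below a set limit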;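 note: all wells also contain fluconazole at 8 µg/ml as a sub-toxic cotreatment; 0% = median of DMSO wells and 100% = median of geldanamycin control wells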
HTR2A ag: mouse Htr2a agonists via beta-arrestin recruitment, primary screen, cell-based, luminescence; 5-hydroxytryptamine receptor 2A (Mus musculus), P35363; CHO-K1 mHTR2A beta-arrestin complementation; percent of 30 µM serotonin response; activation, % at 7.6 µM; hit rate 0.66% among 360,000;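 active = activation above a run cutoff, the mean activation of all tested compounds plus 3 SD, cut at about 14% in these data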;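 note: 0% = plate median of compound wells and 100% = 30 µM serotonin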
MIN6 prolif: inducers of MIN6 beta-cell proliferation, primary screen, ATP luminescence, uHTS. MIN6 cells proliferation, ATPlite luminescence, 48 h; cells starved in 0.2% serum; 100% = growth in 10% serum. proliferation, % at 10 µM. hit rate 0.29% among 330,000. AID 2380, 2010;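 active = compounds whose signal lies at least 3.5 SD above the mean of all wells on their plate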;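 note: 0% = DMSO-treated cells in low-serum medium and 100% = 10% serum control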
SR-BI DiI-HDL act: activators of SR-BI mediated DiI-HDL uptake, primary screen, ldlA[mSR-BI] CHO cells, DiI fluorescence; 3 h; 100 = double the neutral-control signal; activation, % at 12.5 µM; hit rate 0.096% among 320,000; AID 504775, 2011;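 active = mean replicate activation of at least 60% and every replicate at or above 60%; inconclusive = mean or all-replicate condition met, but not both; inactive = mean below 60% and not all replicates reaching 60%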;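 note: 0% = median plate neutral-control signal and 100% = twice that signal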
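Assay system: LDL receptor-deficient CHO ldlA cells overexpressing murine SR-BI / Medium: BSA-supplemented, HEPES-buffered Ham's F12, pH 7.4 / Probe or stimulus: DiI-labelled HDL at 10 µg/mL final / Timing: compound with DiI-HDL co-incubation, 3 h at 37 °C / Technique: bottom-read cell fluorescence after medium removal, ex 550/em 595 nm / Measure: HDL uptake via cellular fluorescence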
An asterisk follows results filed as active; ? = inconclusive; . = no result given.

SMILES	SR-BI DiI inh	Insulin prom up	Calb FLC	HTR2A ag	MIN6 prolif	SR-BI DiI-HDL act
CN(C(=O)COC(=O)c1cc(S(=O)(=O)N2CCCCC2)ccc1Cl)c1ccccc1	72*	.	.	-1	-4	-72
Cc1ccc(C(=O)NCCN(C)C)c(C)c1	-7	-0.16	-2	-5	2	7
CCOC(=O)[C@]12CCCC=C1N(Cc1cccc3ccccc13)C(=O)[C@H](CC(=O)N1CCCCC1)C2	.	.	.	-6	.	.
COc1ccc(Cl)cc1NC(=O)c1c(-c2ccccc2)noc1C	76*	18*	4	3	-2	-76
Cc1nc(C(F)(F)F)ccc1C(=O)N1CCC1(C)C(=O)NS(=O)(=O)c1ccc(C#N)cc1 (configuration not stated)	.	.	.	0	.	.
O=C(Nc1ccccc1N1CCCCC1)c1ccc(-c2cccc(Cl)c2)o1	0	-0.21	-8	1	0	0
CCOc1ccccc1NC(=O)Nc1ccsc1C(=O)OC	79*	.	-2	2	1	-79
CCOC(=O)c1c(CSc2cccs2)n(C)c2cc(Br)c(O)c(CN(C)C)c12	13	-1.6	-10	-9	-3	-13
CN(C(=O)c1cccc(NC(=O)Cc2ccc(NC(=O)C3CCCN(C(=O)C4CCC4)C3)cc2)c1)C1CCCCC1 (configuration not stated)	88*	.	.	0	.	-88
CCC(=O)Nc1cc(-c2nn(C)c(=O)c3ccccc23)ccc1OC	5	-1.1	12	1	-1	-5
CCc1cccc(CC)c1N1C(=O)c2cc(N3CCOCC3)c([N+](=O)[O-])cc2C1=O	75*	0.65	8	-1	-2	-75
CCc1ccc(NC(=O)CCn2cccc2)cc1	-9	0.37	4	-5	-1	9
COc1cc(C(=O)Nc2ccc(Cl)c([N+](=O)[O-])c2)cc(OC)c1OC	80*	-1.4	-3	-2	-3	-80
N#C/C(C(=O)c1ccccc1)=C1/SC=C(N)N1c1ccccc1	.	6*	.	.	.	.
CCCSc1ccc([C@H]2N[C@@](CC(C)C)(C(=O)OC)[C@H]3C(=O)N(C)C(=O)[C@@H]23)cc1	74*	.	-12	-9	-3	-74
COc1ccc(CCNC(=O)CC(=O)N/N=C\c2ccc(OCC(N)=O)cc2)cc1OC	.	.	.	-3	.	.
COc1cc(C(=O)Nc2ccncc2)cc(OC)c1OC	0	-0.38	27	1	-1	0
O=C(COC(=O)C1CC1)NC(=O)c1ccccc1	-15	.	.	-2	-2	15
Cn1cc(C(=O)c2ccc(Cl)cc2Cl)cc1C(=O)N/N=C(\N)COc1cccc(C(F)(F)F)c1	81*	0.1	27	-5	-7	-81
COc1ccccc1N(C(=O)c1snc(C(N)=O)c1N)C(C(=O)NCc1ccccc1)c1ccc(O)cc1 (configuration not stated)	.	.	7	-2	0	.
Cc1ccc(-n2c(SCC(=O)NCC3CCCO3)nc3c(c2=O)SCC3)cc1 (configuration not stated)	-20	0.33	.	-3	-1	20
Cc1ccc(-n2c(-c3ccccc3)c[n+]3c2CCc2ccccc2-3)c(C)c1	-1	?	102*	7	-7	1
COCc1ccc(C(=O)NC2CCCc3c2cnn3-c2ccc(C)c(C)c2)o1 (configuration not stated)	24	.	-6	-3	0	-24
CCOc1ccc(N(CC(=O)NC2CCCC2)C(=O)CSc2nnc(COc3ccccc3)o2)cc1	47	0.35	-9	-2	-4	-47
O=C(N/N=C/c1ccc([N+](=O)[O-])s1)c1ccccc1	8	-1.8	17	1	-6	-8
SMILES	SR-BI DiI inh	Insulin prom up	Calb FLC	HTR2A ag	MIN6 prolif	SR-BI DiI-HDL act
COc1cc(Nc2nc(-c3ccccc3)c3cc(C)ccc3n2)cc(OC)c1OC	72*	-1.5	26	0	-6	-72
CCOc1ccc(NC(=O)CN(C)C(=O)c2ccccc2CCc2ccccc2)cc1OCC	94*	.	9	3	0	-94
CCc1cc2c(=O)c(-c3ccc4c(c3)OCO4)coc2c(CN(C)C)c1O	79*	.	18	-2	4	-79
CC(C)n1c(/C=C/[C@H](O)C[C@H](O)CC(=O)O)c(-c2ccc(F)cc2)c2ccccc21	5	.	.	-1	-8	-5
COc1cccc(C(C(=O)NC2CCCC2)N(C(=O)c2ccco2)c2ccc(-n3cnnn3)c(C)c2)c1OC (configuration not stated)	-28	-0.35	92*	-1	-1	28
CCn1c(COc2ccc(=O)n(-c3ccccc3)n2)nnc1SCc1cccc(OC)c1	15	-0.5	85*	-2	-1	-15
O=C(Nc1sc2c(c1C(=O)NCc1ccco1)CCCC2)c1ccc2c(c1)OCO2	82*	-1.7	0	-6	-2	-82
O=C1O[C@@H](c2ccccc2)C[C@@H](O)C(=O)CCc2ccccc21	.	.	.	4	.	.
COc1ccc(CN(C(=O)c2snc(C(N)=O)c2N)C(C(=O)NC2CCCC2)c2ccc(OC)c(OC)c2)cc1 (configuration not stated)	-10	.	33	-2	-1	10
CCOc1ccc(NC(=O)NNC(=O)c2ccc3ccccc3c2O)cc1	19	.	85*	-5	-1	-19
Cc1ccc2c(c1)sc(-c1ccc(N(C)C)cc1)[n+]2C	2	.	90*	3	-5	-2
CNc1cc(C)nc(-n2nc(C)cc2C)n1	4	0.41	-6	3	-2	-4
CCN(CC(=O)Nc1ccc2c(c1)OCCO2)C(=O)CCOc1ccccc1	-3	.	.	-3	-1	3
COCCN=c1scc(-c2ccccc2)n1/N=C/c1c[nH]c2ccccc12	83*	0.14	17	-1	-6	-83
O=[N+]([O-])c1ccc(NC(=S)N2CCN(c3ccccc3)CC2)cc1	-75	-0.68	24	0	0	75*
CCOc1ccc(NC(=O)CN(C)C(=O)c2c(C)nn(-c3ccc(F)cc3)c2Cl)cc1OCC	83*	.	7	-1	-1	-83
COc1cccc(/C=N/NC(=O)CCn2cnc3ccccc32)c1	2	3.7*	-7	-2	-3	-2
